Blank lines part the entries; values can stand above or below the compound they belong to. Activity calls are given as the source filed them. No cut-off for these calls is given here.
Key:
K562 [1] = assay: Induction of apoptosis in human K562 cells assessed as early apoptotic cells at 1 uM after 24 hrs by Annexin-V/propidium iodide staining-based flow cytometric analysis (reference value: 7.55%); type: functional
[2] = Toxicity in BALB/c nu mouse xenografted with HEL cells assessed as injury to internal organs at 70 mg/kg/day, ip administered for 16 days and measured post-last dose in presence of SAHA; type: organism-based; conditions: in vivo, 384 h
K562 [3] = assay: Synergistic antiproliferative activity against human K562 cells assessed as reduction in cell viability after 48 hrs in presence of SAHA by MTT assay; type: functional, cell-based; conditions: K562, 48 h
[4] = Drug level in tumor of BALB/c nu mouse xenografted with HEL cells at 100 mg/kg/day, ip administered for 5 days and measured 1 hr post-last dose by LC-MS/MS analysis; type: ADME, organism-based, Neoplasm; conditions: in vivo
Procedure, shortened: (§1)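 HEL-xenografted male BALB/c-nu mice dosed IP at 100 mg/kg/day for 5 days. Sacrificed 0.5, 1.0 and 4.0 h after the last dose. Plasma separated and stored at -80 °C. Tumors homogenized in normal saline (5:1 v/w) and sonicated. Samples deproteinized with methanol containing internal standard, centrifuged, diluted in methanol/acetonitrile and recentrifuged.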

MOLT-4 = assay: Antiproliferative activity against human MOLT4 cells assessed as reduction in cell viability after 48 hrs by MTT assay; type: functional, cell-based; conditions: MOLT-4, 48 h
Procedure, shortened: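 Cells kept in RPMI1640 with 10% FBS at 37 °C, 5% CO2. Seeded and grown for 12 h, then exposed to a range of compound concentrations for 48 h. 0.5% MTT added for 4 h, formazan dissolved in DMSO, absorbance read at 570 nm.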

HEL [5] = assay: Induction of apoptosis in HEL cells assessed as late apoptotic cells at 1 uM after 24 hrs by Annexin-V/propidium iodide staining-based flow cytometric analysis (reference value: 0.023%); type: functional, Homo sapiens
K562 [6] = assay: Antiproliferative activity against human K562 cells assessed as reduction in cell viability after 48 hrs by MTT assay; type: functional, cell-based; conditions: K562, 48 h
HEL [7] = assay: Antiproliferative activity against HEL cells harboring JAK2 V617F mutant assessed as reduction in cell viability after 48 hrs by MTT assay; type: functional, cell-based; conditions: Homo sapiens
HEL [8] = assay: Induction of apoptosis in HEL cells assessed as necrotic apoptotic cells at 1 uM after 24 hrs by Annexin-V/propidium iodide staining-based flow cytometric analysis (reference value: 0.011%); type: functional, Homo sapiens
K562 [9] = assay: Induction of apoptosis in human K562 cells assessed as necrotic apoptotic cells at 1 uM after 24 hrs by Annexin-V/propidium iodide staining-based flow cytometric analysis (reference value: 0.827%); type: functional
HEL [10] = assay: Antitumor activity against HEL cells xenografted in BALB/c nu mouse assessed as tumor growth inhibition at 70 mg/kg/day, ip administered for 16 days and measured every 3 days during compound dosing in presence of SAHA by caliper method relative to control; type: functional, Homo sapiens; conditions: read-out: TGI
Procedure, shortened: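 Male BALB/c-nu mice (5-6 weeks) inoculated subcutaneously in the right flank with 1 × 10^7 HEL cells. Randomized at day 10 (6 per group). Dosed IP daily for 16 days; controls received PBS with 5% DMSO. Tumors measured by caliper every three days (V = ab²/2) and body weight monitored. TGI calculated from final tumor weights versus control.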

HEL [11] = assay: Induction of apoptosis in HEL cells assessed as early apoptotic cells at 1 uM after 24 hrs by Annexin-V/propidium iodide staining-based flow cytometric analysis (reference value: 12.5%); type: functional, Homo sapiens
HEL [12] = assay: Synergistic antiproliferative activity against HEL cells harboring JAK2 V617F mutant assessed as combination index after 48 hrs in presence of SAHA by MTT assay; type: functional, Homo sapiens
HEL [13] = assay: Antitumor activity against HEL cells xenografted in BALB/c nu mouse assessed as reduction in tumor volume at 100 mg/kg/day, ip administered for 16 days and measured every 3 days during compound dosing by caliper method relative to control; type: functional, Homo sapiens; conditions: read-out: TGI
K562 [14] = assay: Synergistic antiproliferative activity against human K562 cells assessed as combination index after 48 hrs in presence of SAHA by MTT assay; type: functional
K562 [15] = assay: Induction of apoptosis in human K562 cells assessed as late apoptotic cells at 1 uM after 24 hrs by Annexin-V/propidium iodide staining-based flow cytometric analysis (reference value: 5.87%); type: functional
HEL [16] = assay: Synergistic antiproliferative activity against HEL cells harboring JAK2 V617F mutant assessed as reduction in cell viability after 48 hrs in presence of SAHA by MTT assay; type: functional, cell-based; conditions: Homo sapiens
Histone deacetylase 2 = Histone deacetylase 2 (Homo sapiens, UniProt Q92769); conditions: A549, at 80 to 400 nM
Chain of Histone deacetylase 2 (Q92769 whole entry): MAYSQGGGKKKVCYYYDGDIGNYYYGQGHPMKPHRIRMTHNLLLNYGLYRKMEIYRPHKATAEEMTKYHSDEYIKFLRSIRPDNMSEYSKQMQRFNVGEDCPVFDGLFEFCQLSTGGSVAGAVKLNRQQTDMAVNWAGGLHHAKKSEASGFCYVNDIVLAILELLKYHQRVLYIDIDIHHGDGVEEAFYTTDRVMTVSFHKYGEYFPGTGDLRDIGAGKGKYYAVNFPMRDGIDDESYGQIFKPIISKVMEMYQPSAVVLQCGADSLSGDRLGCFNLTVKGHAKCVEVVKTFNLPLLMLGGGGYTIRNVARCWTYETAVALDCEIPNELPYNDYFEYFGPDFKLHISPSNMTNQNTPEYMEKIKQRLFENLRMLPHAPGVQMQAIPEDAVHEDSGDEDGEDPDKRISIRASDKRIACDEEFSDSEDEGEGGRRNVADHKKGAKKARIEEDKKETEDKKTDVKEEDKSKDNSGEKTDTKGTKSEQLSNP

[17] = Toxicity in BALB/c nu mouse xenografted with HEL cells assessed as change in body weight at 70 mg/kg/day, ip administered for 16 days and measured every day during compound dosing in presence of SAHA; type: organism-based; conditions: in vivo, 384 h
K562 [18] = assay: Induction of apoptosis in human K562 cells assessed as viable cells at 1 uM after 24 hrs by Annexin-V/propidium iodide staining-based flow cytometric analysis (reference value: 85.7%); type: functional
Jurkat = assay: Antiproliferative activity against human Jurkat cells assessed as reduction in cell viability after 48 hrs by MTT assay; type: functional, cell-based
[19] = target: T1, Protein deacetylase HDAC6 (Homo sapiens, UniProt Q9UBN7); assay: Inhibition of recombinant human HDAC6 using p53 (379 to 382 residues) derived fluorogenic peptide RHKKAc as substrate
T1 sequence (Q9UBN7 whole entry): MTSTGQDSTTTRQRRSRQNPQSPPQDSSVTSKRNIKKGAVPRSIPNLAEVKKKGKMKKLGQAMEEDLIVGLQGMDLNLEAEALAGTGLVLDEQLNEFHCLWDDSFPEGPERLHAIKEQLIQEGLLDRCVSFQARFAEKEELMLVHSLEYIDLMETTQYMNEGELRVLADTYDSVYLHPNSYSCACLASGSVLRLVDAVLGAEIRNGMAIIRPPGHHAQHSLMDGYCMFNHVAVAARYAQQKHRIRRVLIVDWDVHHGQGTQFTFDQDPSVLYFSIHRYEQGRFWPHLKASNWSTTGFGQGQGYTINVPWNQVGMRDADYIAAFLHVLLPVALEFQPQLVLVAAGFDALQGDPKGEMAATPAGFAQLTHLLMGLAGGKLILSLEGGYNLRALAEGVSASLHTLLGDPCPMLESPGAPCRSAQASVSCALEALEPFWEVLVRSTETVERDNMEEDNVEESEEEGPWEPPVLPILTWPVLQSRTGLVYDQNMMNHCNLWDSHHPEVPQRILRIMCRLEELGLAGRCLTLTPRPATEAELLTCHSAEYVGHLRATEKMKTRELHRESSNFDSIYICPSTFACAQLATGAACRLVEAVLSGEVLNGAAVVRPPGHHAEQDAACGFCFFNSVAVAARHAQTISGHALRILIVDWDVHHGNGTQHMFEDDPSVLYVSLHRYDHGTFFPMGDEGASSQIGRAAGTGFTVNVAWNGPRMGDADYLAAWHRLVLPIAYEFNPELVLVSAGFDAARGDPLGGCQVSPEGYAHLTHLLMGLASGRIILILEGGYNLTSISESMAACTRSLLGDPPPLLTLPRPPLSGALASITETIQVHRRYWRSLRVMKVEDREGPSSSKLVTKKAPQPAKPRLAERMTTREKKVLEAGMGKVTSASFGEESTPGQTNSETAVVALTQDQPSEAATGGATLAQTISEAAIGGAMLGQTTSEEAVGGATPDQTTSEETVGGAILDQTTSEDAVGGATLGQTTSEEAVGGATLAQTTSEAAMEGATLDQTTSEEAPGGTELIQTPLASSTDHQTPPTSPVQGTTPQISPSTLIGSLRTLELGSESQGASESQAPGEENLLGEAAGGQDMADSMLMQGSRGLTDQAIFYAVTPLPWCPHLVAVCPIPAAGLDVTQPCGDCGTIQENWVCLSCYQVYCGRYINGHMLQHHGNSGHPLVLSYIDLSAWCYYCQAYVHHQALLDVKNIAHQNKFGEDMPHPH

HEL [20] = assay: Induction of apoptosis in HEL cells assessed as viable cells at 1 uM after 24 hrs by Annexin-V/propidium iodide staining-based flow cytometric analysis (reference value: 87.5%); type: functional, Homo sapiens
[21] = target: T2, Janus Kinase (JAK) (Homo sapiens) (UniProt P52333+P23458+O60674+P29597); assay: Inhibition of JAK in human MDA-MB-231 cells assessed as downregulation of p-STAT3-Tyr705 level at 5 uM after 12 hrs by Western blot analysis
[22] = Toxicity in BALB/c nu mouse xenografted with HEL cells assessed as change in body weight at 60 mg/kg/day, ip administered for 16 days and measured every day during compound dosing in presence of ruxolitinib; type: organism-based; conditions: in vivo, 384 h
[23] = Drug level in BALB/c nu mouse xenografted with HEL cells at 100 mg/kg/day, ip administered for 5 days and measured after 0.5 to 4 hrs by LC-MS/MS analysis; type: ADME, organism-based; conditions: in vivo; procedure, shortened: as §1
[24] = target: T2, Janus Kinase (JAK) (Homo sapiens); assay: Inhibition of JAK in human MDA-MB-231 cells assessed as decrease in upregulation of p-STAT3-Tyr705 level at 5 uM after 12 hrs in presence of ruxolitinib by Western blot analysis; type: cell-based
Procedure, shortened: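 MDA-MB-231 cells treated with compound or DMSO for 12 h, then lysed in SDS buffer and cleared by centrifugation. Lysate resolved by SDS-PAGE and transferred to nitrocellulose. Immunoblotted for p-STAT3 (Tyr705), total STAT3, acetyl-α-tubulin and acetyl-histone H3, with GAPDH as loading control. Detection by enhanced chemiluminescence.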

[25] = target: Tyrosine-protein kinase JAK2 (Homo sapiens, UniProt O60674); assay: Inhibition of recombinant human JAK2 at 10 uM using Ulight-CAGAGAIETDKEYYTVKD as substrate measured after 60 mins by LANCE assay
Chain of Tyrosine-protein kinase JAK2 (O60674 whole entry): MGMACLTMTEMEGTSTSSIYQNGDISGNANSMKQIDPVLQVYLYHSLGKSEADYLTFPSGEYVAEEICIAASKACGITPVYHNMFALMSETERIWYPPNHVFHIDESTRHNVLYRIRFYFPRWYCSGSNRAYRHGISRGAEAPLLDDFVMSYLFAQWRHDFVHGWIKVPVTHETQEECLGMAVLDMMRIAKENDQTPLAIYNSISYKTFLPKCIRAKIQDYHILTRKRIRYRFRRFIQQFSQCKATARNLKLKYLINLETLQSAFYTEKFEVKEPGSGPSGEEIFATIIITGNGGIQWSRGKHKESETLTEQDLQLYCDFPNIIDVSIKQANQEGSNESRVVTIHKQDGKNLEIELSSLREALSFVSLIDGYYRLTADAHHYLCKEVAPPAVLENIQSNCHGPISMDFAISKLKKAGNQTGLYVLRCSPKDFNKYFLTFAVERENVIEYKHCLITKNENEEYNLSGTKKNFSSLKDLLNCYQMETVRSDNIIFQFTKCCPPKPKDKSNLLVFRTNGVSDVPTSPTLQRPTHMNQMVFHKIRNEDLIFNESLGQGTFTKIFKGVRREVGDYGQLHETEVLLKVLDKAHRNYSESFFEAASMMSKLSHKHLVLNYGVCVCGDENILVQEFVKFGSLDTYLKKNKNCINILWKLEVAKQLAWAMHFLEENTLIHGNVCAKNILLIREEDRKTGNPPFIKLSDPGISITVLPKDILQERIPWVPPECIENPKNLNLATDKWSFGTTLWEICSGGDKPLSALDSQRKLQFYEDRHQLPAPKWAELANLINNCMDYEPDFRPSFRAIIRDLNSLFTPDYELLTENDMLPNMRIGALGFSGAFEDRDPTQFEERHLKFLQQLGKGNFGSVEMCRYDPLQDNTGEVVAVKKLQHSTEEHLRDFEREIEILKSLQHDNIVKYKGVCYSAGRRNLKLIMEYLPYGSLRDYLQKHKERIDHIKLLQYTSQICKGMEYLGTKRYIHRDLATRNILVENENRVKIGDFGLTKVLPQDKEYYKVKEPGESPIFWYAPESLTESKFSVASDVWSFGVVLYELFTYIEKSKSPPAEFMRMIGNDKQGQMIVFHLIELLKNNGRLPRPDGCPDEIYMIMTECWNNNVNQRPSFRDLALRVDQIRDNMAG

[26] = Toxicity in BALB/c nu mouse xenografted with HEL cells assessed as injury to internal organs at 60 mg/kg/day, ip administered for 16 days and measured post-last dose in presence of ruxolitinib; type: organism-based; conditions: in vivo, 384 h

IC50 (K562 [3]): 1030 nM
Drug uptake [4]: Active
IC50 (MOLT-4): 15800 nM
IC50 (K562 [6]): 23200 nM
inhibition (Histone deacetylase 2): Active
IC50 (Jurkat): > 5000 nM
IC50 [19]: 15 nM
Compound: N#CC[C@H](C1CCCC1)n1cc(-c2ncnc3[nH]ccc23)cn1 [RUXOLITINIB]
Activity (K562 [1]): 9.22%
Activity [2]: Non-Toxic
Activity (HEL [5]): 11.7%
IC50 (HEL [7]): 18600 nM
Activity (HEL [8]): 0.85%
Activity (K562 [9]): 0.248%
inhibition in vivo at 70 mg/kg/day (HEL [10]): 57%
Activity (HEL [11]): 8.08%
CI (HEL [12]): 0.48
inhibition in vivo at 100 mg/kg/day (HEL [13]): 27%
CI (K562 [14]): 0.97
Activity (K562 [15]): 15.3%
IC50 (HEL [16]): 300 nM
Activity [17]: Non-Toxic
viability at 1 µM (K562 [18]; Homo sapiens, K562, 24 h, read-out: Activity): 75.2%
viability at 1 µM (HEL [20]; Homo sapiens, HEL, 24 h, read-out: Activity): 79.4%

IC50 (MOLT-4): 400 nM
Activity [21]: Active
Drug uptake [23]: Active
inhibition [24]: Active
inhibition [25]: inactive
Compound: O=C(CCCCCCC(=O)Nc1ccccc1)NO [VORINOSTAT]
Activity (K562 [1]): 14.5%
Activity (HEL [5]): 44.6%
Activity (HEL [8]): 2%
Activity (K562 [9]): 0.73%
Activity (HEL [11]): 21.3%
Activity [22]: Non-Toxic
Activity (K562 [15]): 17.3%
Activity (K562 [18]): 67.6%
Activity [26]: Non-Toxic
Activity (HEL [20]): 32.1%

Source: ChEMBL document CHEMBL4346670, “Discovery of Novel Janus Kinase (JAK) and Histone Deacetylase (HDAC) Dual Inhibitors for the Treatment of Hematological Malignancies” (J Med Chem, 2019)
